NPY-Y2 antag – NPY-Y2 receptor antagonists, primary screen, cell-based; Neuropeptide Y receptor type 2 (Homo sapiens), P49146; NPY-Y2 expressing cells, antagonist mode; inhibition, % at 2.7 µM; 140,000 tested, 0.99% active; in the data active means inhibition above about 17%
Target sequence (P49146 whole entry, looked up): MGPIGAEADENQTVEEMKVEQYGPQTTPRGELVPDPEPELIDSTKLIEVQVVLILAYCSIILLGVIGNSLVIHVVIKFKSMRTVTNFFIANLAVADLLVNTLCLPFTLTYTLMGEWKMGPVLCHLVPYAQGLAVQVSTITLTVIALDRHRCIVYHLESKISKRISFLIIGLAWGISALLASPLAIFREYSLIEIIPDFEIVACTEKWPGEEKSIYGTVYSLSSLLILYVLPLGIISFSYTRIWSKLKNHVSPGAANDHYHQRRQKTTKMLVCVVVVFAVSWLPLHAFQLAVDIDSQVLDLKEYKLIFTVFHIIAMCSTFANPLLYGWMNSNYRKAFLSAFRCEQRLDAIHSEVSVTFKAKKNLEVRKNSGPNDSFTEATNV
TbHK1 inh – Trypanosoma brucei hexokinase 1 inhibitors, primary screen, biochemical, G6PDH-coupled NADH absorbance, MLSCN library; hexokinase 1 [Trypanosoma brucei]; recombinant TbHK1, G6PDH-coupled NADH A340; inhibition, % at 10 µM; 220,000 tested, 0.11% active; AID 1430, 2008;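 active means inhibition of 50% or more in the single-dose primary screen; inactive means inhibition below 50%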
Calpain2 inh – inhibitors of pig calpain II, primary screen, biochemical, fluorogenic peptide substrate, 1536-well. inhibition, % at 16 µM. purified calpain II, 30 min. 220,000 tested, 0.37% active;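 active means inhibition above about 50%, limit read from the data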
NPY-Y2 PAM-ag – NPY-Y2 potentiators or agonists, primary screen, cell-based; Neuropeptide Y receptor type 2 (Homo sapiens), P49146; cells expressing NPY-Y2, potentiator/agonist read-out; activation, % at 3.6 µM; 220,000 tested, 0.45% active; in the data active means activation above about 27%;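 further: cells stimulated with NPY near EC25 plus isoproterenol at EC100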
NPY-Y1 PAM-ag – NPY-Y1 receptor potentiators or agonists, primary screen, cell-based | Neuropeptide Y receptor type 1 (Homo sapiens), P25929 | NPY-Y1 expressing cells, potentiator/agonist activation | activation, % at 3.6 µM | 220,000 tested, 0.37% active; in the data active means activation above about 33%, passing the limit was not always enough;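 further: cells stimulated with NPY at EC10 then isoproterenol at EC100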
NPY Y1 blocker – NPY-Y1 receptor antagonists, primary screen, cell-based. Neuropeptide Y receptor type 1 (Homo sapiens), P25929. HEK293-CNG Y1 cells, membrane potential fluorescence; NPY at EC95, then isoproterenol. 200,000 tested, 1% active. inhibition, % at 3.6 µM;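 active means inhibition above the campaign mean inhibition of all tested compounds plus 3 SD, cut at about 20% in these data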
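Test system: HEK293 cells co-expressing NPY Y1 receptor and cyclic-nucleotide gated channel; Also added: NPY (25 nM), isoproterenol (1 µM), Ro 20-1724 (25 µM); Compound dosing: one concentration, 3.6 µM, in 0.4% DMSO; Timing: dye 3 h, compound 60 min room temperature, stimulation 45 min; Technique: Membrane-potential fluorescent dye readout.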
Hits are given with their value; i = inactive; nt = no result given. Compounds with a hit are over-represented: about 2.3% of the library has one in this group of screens.

SMILES	NPY-Y2 antag	TbHK1 inh	Calpain2 inh	NPY-Y2 PAM-ag	NPY-Y1 PAM-ag	NPY Y1 blocker
CC1CN(C(=O)C2(C)CC2(Br)Br)CC(C)O1 (configuration not stated)	i	i	i	i	i	i
Cc1ccnc(NC(=O)CCC2CCCCC2)c1	20	i	i	i	i	23
CCc1ccc(CN(C)Cc2nc(-c3cccc(Cl)c3)no2)nc1	nt	i	i	i	i	i
c1ccc(-c2nnc(CN3CCN(c4ccccc4)CC3)o2)cc1	nt	i	i	i	i	i
COc1ccc(C(=O)C2CCCN(Cc3cnc(N4CCOCC4)s3)C2)c(OC)c1 (configuration not stated)	nt	i	i	i	i	i
Cc1[nH]c2ccccc2c1CN1CCC(Cc2ccccc2)CC1	nt	i	i	i	i	i
Cc1ccc(S(=O)(=O)N2CCN(C)CC2)cc1-c1nnc2c3ccccc3c(C)nn12	40	i	i	i	i	37
O=C1CCCC2=C1C(c1ccc(O)cc1)c1c(ccc3ccccc13)N2 (configuration not stated)	nt	i	i	i	i	i
O=c1[nH]c(N2CCCCC2)nc2ncn(Cc3ccccc3)c12	nt	i	i	i	i	nt
O=C(Nc1ccc(OC(F)(F)F)cc1)c1[nH]ncc1[N+](=O)[O-]	nt	i	i	i	i	i
O=C1C2CC=CCC2C(=O)N1c1ccc(NCCc2ccc(Cl)cc2)c([N+](=O)[O-])c1 (configuration not stated)	i	i	i	i	i	i
Cc1ccc(S(=O)(=O)N2CCN(CCO)CC2)cc1-c1nnc2c3ccccc3c(C)nn12	57	i	nt	i	i	i
Cn1c(-c2ccc3c(c2)OCO3)cnc1NCc1ccccc1	i	i	i	i	i	i
Cc1ccc(C(=O)NNC(=O)c2ccc3ncccc3c2)cc1	nt	i	51.8	i	i	i
Cc1ccc(CN2CCN(C/C(Cl)=C/c3ccccc3)CC2CCO)o1 (configuration not stated)	nt	i	i	i	i	i
O=C(COC(=O)CC12CC3CC(CC(C3)C1)C2)Nc1cccnc1Cl	nt	i	59	i	i	i
CCOC(=O)C1CCN(c2ncnc3c2cnn3-c2ccccc2)CC1	i	i	i	i	i	i
CCOC(=O)C1CCCN(C(=O)c2cnn3c(C(F)(F)F)cc(-c4ccccc4)nc23)C1 (configuration not stated)	19	i	i	i	i	22
COc1cccc(NC(=S)NCCC(c2ccccc2)c2ccccc2)c1	i	i	56	i	i	i
CCCCN(CCCC)C(=O)/C=C/c1cccc([N+](=O)[O-])c1	i	i	62	i	i	i
O=C(/C=C/c1cccc([N+](=O)[O-])c1)NCCSCc1ccc(Cl)cc1	i	i	i	i	i	i
O=C(/C=C\Nc1ccc(Br)cc1)c1cccnc1	i	i	i	i	i	i
COc1ccc(C2=Nn3c(nnc3-c3ccco3)SC2)cc1	i	i	51	i	i	i
CCN(CCN(C)C)C(=O)c1ccc2c(c1NCCO)C(=O)c1ccccc1C2=O	nt	i	i	40.0	47.2	i
CC(C)(C)c1ccc(-n2nc(C#N)c(Cl)cc2=O)cc1	nt	i	i	61	67	i
SMILES	NPY-Y2 antag	TbHK1 inh	Calpain2 inh	NPY-Y2 PAM-ag	NPY-Y1 PAM-ag	NPY Y1 blocker
O=C(Nc1ccccc1-c1ccccc1)c1ccc(Cl)c([N+](=O)[O-])c1	i	i	i	29	71	i
O=C(NNc1cccc(Cl)c1)c1cccnc1Cl	i	i	i	i	i	i
O=C(c1ccc(F)cc1)c1ccc(N2CCCC2)cc1	i	i	i	i	i	21
CCC(CC)NC(=O)c1oc2ccccc2c1COc1ccccc1	26	i	i	i	i	32
COc1cc(/C=N/NC(=O)CN(CCc2ccccc2)S(=O)(=O)c2ccc(NC(C)=O)cc2)cc(OC)c1OC	i	i	i	i	i	i
O=C(c1cccc(C(F)(F)F)c1)C1CCCN(Cc2cccc(OCCO)c2)C1 (configuration not stated)	nt	i	i	i	i	i
COc1ccc(-c2csc(Nc3ccc(C)cn3)n2)cc1OC	nt	i	i	i	i	i
COC(=O)c1ccc(NC(=S)NC(=O)c2cc(-c3ccccc3)nc3ccccc23)cc1	23	i	i	i	i	41
Cc1ccc(CNc2nc(Cl)c(C#N)s2)cc1	nt	i	76	i	i	i
Cc1ccc(NC(=O)CSc2nnc3ccccn23)cc1S(=O)(=O)N1CCOCC1	nt	i	i	i	i	i
COc1ccc(S(=O)(=O)NC(C)(C)C)cc1-c1nnc2c3ccccc3c(C)nn12	36	i	i	i	i	30
CCc1ccccc1NC(=S)/N=C(\N)Nc1nc(C)c2cc(C)ccc2n1	i	i	i	i	i	i
N#CC(C#N)=c1ccc2c(c1)NC1(CCCCC1)N=2	i	i	i	43.5	40.9	i
C=CCOc1ccc2ccccc2c1CNCCCN1CCOCC1	20.1	i	i	i	i	20.8
N#CCc1cc2ccc3cccc4ccc(c1)c2c34	nt	i	i	i	i	nt
O=Nc1c(O)[nH]c2ccc(Cl)cc12	nt	i	i	i	i	i
COc1cc2c(cc1OC)C(c1cccc([N+](=O)[O-])c1)N(C(=O)c1ccc(F)cc1)CC2 (configuration not stated)	33	i	i	i	i	32
COc1ccc(CN(CCC(c2ccc(F)cc2)C2CCOC(C)(C)C2)C(=O)c2ccco2)cc1 (configuration not stated)	20	i	i	i	i	22
O=C(NNc1ccccc1C(F)(F)F)c1sccc1Br	nt	i	i	i	i	nt
COc1ccccc1Oc1cc(C#N)c(C#N)cc1-n1nnc2ccccc21	19	i	i	i	i	46
c1cc2c3c(cccc3c1)NC1(CCC3(CC1)Nc1cccc4cccc(c14)N3)N2	nt	i	i	56.1	60.5	nt
CC(C)COC(=O)Nc1nnc(SCCOc2ccccc2)s1	i	i	i	i	i	29.1
O=C(c1ccco1)N(Cc1cccc([N+](=O)[O-])c1)c1ccc(Br)cc1	nt	i	52	i	i	i
O=C(COC(=O)CCC(=O)c1ccc(Cl)cc1)NCCc1ccccc1	nt	i	i	i	i	i
COc1ccc(C(=O)Nc2nc(C)cs2)cc1S(=O)(=O)N1CCCC1	nt	i	i	i	i	i
COc1ccc(C2CN=NC2C(=O)c2ccccc2)cc1 (configuration not stated)	nt	i	i	i	i	nt
CCOC(=O)c1c(-c2ccccc2)oc2ccc(O)c(CN(C)C)c12	25	i	i	i	i	22

Assay outcomes as filed in PubChem BioAssay.
